Measured values gathered from unrelated publications.
Lines come from different studies, so protocols differ.
CYP2E1: Cytochrome P450 2E1 (CYP2E1, Homo sapiens, UniProt P05181)

Compound	tested on	assay	test system	conditions	quantity	result
O=c1[nH]c2sc3c(c2c(=O)n1O)CCNC3	HFF	cell growth or viability, MTS		10 µM, 7 days	viability	107%
CCN(CC)C(=O)CN1C(=O)Cc2c([nH]c3ccc(Br)cc23)-c2ccc(Cl)cc21	J774	cell growth or viability, WST-1		24 h	CC50	≥ 100 µM
CCc1cc(/C(C)=N/OCc2ccc(C3CCCCC3)c(C(F)(F)F)c2)ccc1CN1CC(C(=O)O)C1	CYP2E1	enzyme activity, inhibitor	human, liver microsomes	100 µM, 20 min	inhibition	32.6%
CC1COc2ccccc2N1C(=O)C(Cl)Cl (stereo not drawn)		metabolic stability	female monkey, liver microsomes	5 µM, pH 7.4	microsomal CLint	1400 µL/min/mg
Nc1ccc(C=Cc2ccc([125I])cc2)cc1			Swiss mouse, brain	intravenous, 5 µCi, 2 min	tracer uptake	2.29 %ID/g
O=c1[nH]c2sc(-c3ccc(Cl)cc3)cc2c(=O)n1O	HFF	cell growth or viability, MTS		10 µM, 7 days	viability	101%
O=C(CN1C(=O)Cc2c([nH]c3ccc(Br)cc23)-c2ccc(Cl)cc21)N1CCNCC1	J774	cell growth or viability, WST-1		24 h	CC50	≤ 10 µM
O=c1[nH]c2c(-c3ccccc3)csc2c(=O)n1O	HFF	cell growth or viability, MTS		10 µM, 7 days	viability	130%
O=C(CCCCCCC(=O)Nc1ccc(CC[18F])cc1)NO			male nude mouse, stomach	intravenous, 2 h, tumour-bearing	tracer uptake	1 %ID/g
O=c1[nH]c2sc3c(c2c(=O)n1O)CCN(Cc1ccccc1)C3	HFF	cell growth or viability, MTS		10 µM, 7 days	viability	104%
CC(C)(C)OC(=O)CN1C(=O)Cc2c([nH]c3ccc(Br)cc23)-c2ccc(Cl)cc21	J774	cell growth or viability, WST-1		24 h	CC50	≤ 100 µM
Cc1c(C(=O)O)sc2[nH]c(=O)n(O)c(=O)c12	HFF	cell growth or viability, MTS		10 µM, 7 days	viability	94%
O=C(CN1C(=O)Cc2c([nH]c3ccc(Br)cc23)-c2ccc(Cl)cc21)N1CCCC1	J774	cell growth or viability, WST-1		24 h	CC50	≤ 100 µM
Cn1ccc(COc2cnc(C(N)=O)cc2-c2ccc(O[11CH3])cc2F)n1			male mouse, lung	intravenous, 2.5 MBq, 5 min	tracer uptake	2.61 %ID/g
CCN(CC)C(=S)S	CYP2E1	enzyme activity, inhibitor	human, liver microsomes	50 µM	inhibition	75%
